{"source": "ChEMBL document CHEMBL1124418", "about": "“Antitumor agents. 100. Inhibition of human DNA topoisomerase II by cytotoxic ether and ester derivatives of podophyllotoxin and alpha-peltatin” (1989)", "data": [{"target": "DNA topoisomerase II (Homo sapiens) (UniProt P11388+Q02880)", "test": "Compound was tested for inhibition against human DNA topoisomerase II", "type": "protein assay", "design": "concentration or dose not given beside the values", "conditions": "concentration not given here", "units": {"inhibition": "%"}, "values": [{"molecule": "COc1cc([C@@H]2c3cc4c(c(OC(C)=O)c3C[C@H]3COC(=O)[C@@H]32)OCO4)cc(OC)c1O", "inhibition": 0}, {"molecule": "COc1cc([C@@H]2c3cc4c(cc3[C@@H](OC(=O)CCC(=O)O)[C@H]3COC(=O)[C@H]23)OCO4)cc(OC)c1O", "inhibition": 0}, {"molecule": "COc1cc([C@@H]2c3cc4c(cc3[C@@H](OC)[C@H]3COC(=O)[C@H]23)OCO4)cc(OC)c1O", "inhibition": 25}, {"molecule": "COc1cc([C@@H]2c3cc4c(c(OC(=O)CCC(=O)O)c3C[C@H]3COC(=O)[C@@H]32)OCO4)cc(OC)c1O", "inhibition": 0}, {"molecule": "COc1cc([C@@H]2c3cc4c(cc3[C@@H](OC(C)=O)[C@H]3COC(=O)[C@H]23)OCO4)cc(OC)c1O", "inhibition": 25}, {"molecule": "CCO[C@@H]1c2cc3c(cc2[C@@H](c2cc(OC)c(O)c(OC)c2)[C@H]2C(=O)OC[C@@H]21)OCO3", "inhibition": 25}, {"molecule": "CCC(=O)Oc1c2c(cc3c1OCO3)[C@@H](c1cc(OC)c(O)c(OC)c1)[C@H]1C(=O)OC[C@@H]1C2", "inhibition": 25}, {"molecule": "CCCC(=O)Oc1c2c(cc3c1OCO3)[C@@H](c1cc(OC)c(O)c(OC)c1)[C@H]1C(=O)OC[C@@H]1C2", "inhibition": 25}, {"molecule": "COc1cc([C@@H]2c3cc4c(c(O)c3C[C@H]3COC(=O)[C@@H]32)OCO4)cc(OC)c1O", "inhibition": 0}, {"molecule": "COc1cc([C@@H]2c3cc4c(c(O[C@@H]5O[C@H]6CO[C@@H](c7cccs7)O[C@H]6[C@H](O)[C@@H]5O)c3C[C@H]3COC(=O)[C@@H]32)OCO4)cc(OC)c1O", "inhibition": 25}, {"molecule": "COc1cc([C@@H]2c3cc4c(c(OC)c3C[C@H]3COC(=O)[C@@H]32)OCO4)cc(OC)c1O", "inhibition": 25}, {"molecule": "COc1cc([C@@H]2c3cc4c(c(OC(=O)OCc5ccccc5)c3C[C@H]3COC(=O)[C@@H]32)OCO4)cc(OC)c1O", "inhibition": 25}, {"molecule": "COc1cc([C@@H]2c3cc4c(cc3[C@@H](O[C@@H]3O[C@@H]5CO[C@@H](C)O[C@H]5[C@H](O)[C@H]3O)[C@H]3COC(=O)[C@H]23)OCO4)cc(OC)c1O", "note": "[ETOPOSIDE]", "inhibition": "> 88"}, {"molecule": "COc1cc([C@@H]2c3cc4c(c(O[C@@H]5O[C@@H](CO)[C@@H](O)[C@H](O)[C@@H]5O)c3C[C@H]3COC(=O)[C@@H]32)OCO4)cc(OC)c1O", "inhibition": 25}, {"molecule": "CCS[C@@H]1c2cc3c(cc2[C@@H](c2cc(OC)c(O)c(OC)c2)[C@H]2C(=O)OC[C@@H]21)OCO3", "inhibition": 25}, {"molecule": "CCC(=O)O[C@@H]1c2cc3c(cc2[C@@H](c2cc(OC)c(O)c(OC)c2)[C@H]2C(=O)OC[C@@H]21)OCO3", "inhibition": 0}, {"molecule": "COc1cc([C@@H]2c3cc4c(cc3[C@@H](O)[C@H]3COC(=O)[C@H]23)OCO4)cc(OC)c1O", "note": "[4'-DEMETHYLEPIPODOPHYLLOTOXIN]", "inhibition": 50}]}, {"system": "not listed separately", "test": "Compound was tested for in vitro cytotoxicity in KB cells after 3 days of incubation", "type": "functional", "conditions": "Homo sapiens, 72 h, read-out: ED50 (the source's name)", "outline": "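KB human tumor cells exposed to drug for 3 days; read-out was cell number. ED50 was taken as the drug concentration giving 50% reduction in cell number. Values are marked as preliminary.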", "units": {"EC50": "µg/mL"}, "values": [{"molecule": "COc1cc([C@@H]2c3cc4c(c(OC(C)=O)c3C[C@H]3COC(=O)[C@@H]32)OCO4)cc(OC)c1O", "EC50": 0.01}, {"molecule": "COc1cc([C@@H]2c3cc4c(cc3[C@@H](OC(=O)CCC(=O)O)[C@H]3COC(=O)[C@H]23)OCO4)cc(OC)c1O", "EC50": 1}, {"molecule": "COc1cc([C@@H]2c3cc4c(cc3[C@@H](OC)[C@H]3COC(=O)[C@H]23)OCO4)cc(OC)c1O", "EC50": 1.1}, {"molecule": "COc1cc([C@@H]2c3cc4c(c(OC(=O)CCC(=O)O)c3C[C@H]3COC(=O)[C@@H]32)OCO4)cc(OC)c1O", "EC50": 0.01}, {"molecule": "COc1cc([C@@H]2c3cc4c(cc3[C@@H](OC(C)=O)[C@H]3COC(=O)[C@H]23)OCO4)cc(OC)c1O", "EC50": 0.2}, {"molecule": "CCO[C@@H]1c2cc3c(cc2[C@@H](c2cc(OC)c(O)c(OC)c2)[C@H]2C(=O)OC[C@@H]21)OCO3", "EC50": 1.1}, {"molecule": "CCC(=O)Oc1c2c(cc3c1OCO3)[C@@H](c1cc(OC)c(O)c(OC)c1)[C@H]1C(=O)OC[C@@H]1C2", "EC50": 0.005}, {"molecule": "COc1cc([C@@H]2c3cc4c(cc3[C@@H](OC(=O)c3ccccc3C(=O)O)[C@H]3COC(=O)[C@H]23)OCO4)cc(OC)c1O", "EC50": 0.8}, {"molecule": "C/C=C\\C(=O)O[C@@H]1c2cc3c(cc2[C@@H](c2cc(OC)c(O)c(OC)c2)[C@H]2C(=O)OC[C@@H]21)OCO3", "EC50": 0.9}, {"molecule": "CCCC(=O)Oc1c2c(cc3c1OCO3)[C@@H](c1cc(OC)c(O)c(OC)c1)[C@H]1C(=O)OC[C@@H]1C2", "EC50": 0.004}, {"molecule": "COc1cc([C@@H]2c3cc4c(cc3[C@@H](OC(=O)Cc3ccccc3)[C@H]3COC(=O)[C@H]23)OCO4)cc(OC)c1O", "EC50": 0.00028}, {"molecule": "COc1cc([C@@H]2c3cc4c(c(O)c3C[C@H]3COC(=O)[C@@H]32)OCO4)cc(OC)c1O", "EC50": 0.09}, {"molecule": "COc1cc([C@@H]2c3cc4c(c(O[C@@H]5O[C@H]6CO[C@@H](c7cccs7)O[C@H]6[C@H](O)[C@@H]5O)c3C[C@H]3COC(=O)[C@@H]32)OCO4)cc(OC)c1O", "EC50": 2}, {"molecule": "COc1cc([C@@H]2c3cc4c(c(O[C@@H]5O[C@H]6CO[C@@H](C)O[C@H]6[C@H](O)[C@@H]5O)c3C[C@H]3COC(=O)[C@@H]32)OCO4)cc(OC)c1O", "EC50": 2}, {"molecule": "COc1cc([C@@H]2c3cc4c(c(OC)c3C[C@H]3COC(=O)[C@@H]32)OCO4)cc(OC)c1O", "EC50": 0.001}, {"molecule": "COc1cc([C@@H]2c3cc4c(c(OC(=O)OCc5ccccc5)c3C[C@H]3COC(=O)[C@@H]32)OCO4)cc(OC)c1O", "EC50": 0.01}, {"molecule": "COc1cc([C@@H]2c3cc4c(cc3[C@@H](O[C@@H]3O[C@@H]5CO[C@@H](C)O[C@H]5[C@H](O)[C@H]3O)[C@H]3COC(=O)[C@H]23)OCO4)cc(OC)c1O", "note": "[ETOPOSIDE]", "EC50": 0.12}, {"molecule": "COc1cc([C@@H]2c3cc4c(c(O[C@@H]5O[C@@H](CO)[C@@H](O)[C@H](O)[C@@H]5O)c3C[C@H]3COC(=O)[C@@H]32)OCO4)cc(OC)c1O", "EC50": 1.1}, {"molecule": "CCS[C@@H]1c2cc3c(cc2[C@@H](c2cc(OC)c(O)c(OC)c2)[C@H]2C(=O)OC[C@@H]21)OCO3", "EC50": 1.1}, {"molecule": "CCC(=O)O[C@@H]1c2cc3c(cc2[C@@H](c2cc(OC)c(O)c(OC)c2)[C@H]2C(=O)OC[C@@H]21)OCO3", "EC50": 1}, {"molecule": "COc1cc([C@@H]2c3cc4c(cc3[C@@H](O)[C@H]3COC(=O)[C@H]23)OCO4)cc(OC)c1O", "note": "[4'-DEMETHYLEPIPODOPHYLLOTOXIN]", "EC50": 0.06}, {"molecule": "COc1cc([C@@H]2c3cc4c(c(OC(=O)Cc5ccccc5)c3C[C@H]3COC(=O)[C@@H]32)OCO4)cc(OC)c1O", "EC50": 0.01}]}]}
